# Test results reported in article PMC3086571 (Organometallics, 2011).
# pIC50: −log10 of the molar value.
# Legend:
# rat skeletal myoblasts = details: in vitro, preliminary; cited from earlier work
# [1] = tested on: CH1 cells (ovarian carcinoma); test: MTT cytotoxicity assay, CH1; format: cell-based, human; details: for capacity of inhibiting tumor cell proliferation in vitro: CH1 ovarian cancer cells; for pIC50: Homo sapiens, CH1, 96 h, read-out: IC50 CH1
# Outline: (§1)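 Adherent monolayers grown in supplemented MEM with 10% heat-inactivated FBS at 37 °C, 5% CO2. Cells were trypsinised and seeded at 4 × 10^3 (A549), 1.5 × 10^3 (CH1) or 2.5 × 10^3 (SW480) per well, then left 24 h. Compound dilutions in complete medium were applied for 96 h. MTT was added for 4 h and formazan dissolved in DMSO; OD read at 550/690 nm versus untreated controls. IC50 was interpolated from the curves; ≥3 independent experiments, triplicates.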
# Aqueous stability [2] = format: physicochemical; details: for Stability (amount of aqua complex in the solution), 1H NMR: D2O, after 18 or 24 h incubation (NMR: 18 h)
# Outline: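 Test compound (1−2 mg/mL) dissolved in D2O; 1H NMR spectra recorded immediately after dissolution and again after 18 h to follow chlorido-to-aqua exchange.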
# topoisomerase II = details: electrophoretic assay with plasmid DNA; cited from earlier work
# Aqueous stability [3] = format: physicochemical; details: water, 25 °C, after 18 or 24 h incubation
# [4] = tested on: SW480 cells (colon carcinoma); test: MTT cytotoxicity assay, SW480; format: cell-based; details: Homo sapiens, SW480, 96 h, read-out: IC50 SW480
# Outline: as §1
# [5] = tested on: A549 cells (nonsmall cell lung carcinoma); test: MTT cytotoxicity assay, A549; format: cell-based; details: Homo sapiens, A549, 96 h, read-out: IC50 A549
# Outline: as §1
Compound,cytotoxic activity in rat skeletal myoblasts (rat skeletal myoblasts),capacity of inhibiting tumor cell proliferation in vitro [1],sensitivity of CH1 cells relative to SW480 cells ([1]; ratio of IC50 SW480 / CH1),"Stability (amount of aqua complex in the solution), 1H NMR (Aqueous stability [2]) [%]","free ligand from decomposition of the aqua species (Aqueous stability [2]; aqueous solution, over 24 h)",topoisomerase II inhibition (topoisomerase II),"Stability (amount of aqua complex in the solution), CZE-ICP-MS (Aqueous stability [3]) [%]",pIC50 [1],pIC50 [4],pIC50 [5]
"CC1COc2c(N3CCN(C)CC3)c(F)cc3c(=O)c(C(=O)[O-])cn1c23.Cc1ccc(C(C)C)cc1.[Cl-].[Ru+2] (centres unmarked) [Compound 1, chlorido(η^6-p-cymene)(ofloxacinato-κ^2O,O)ruthenium(II)]",no significant activity,moderate,about 10 times,45,more than 40%,very little topoisomerase II inhibition,56,,,
"CCn1nc(C(=O)O)c(=O)c2cc3c(cc21)OCO3 [cin-H, cinoxacin]",,,,,,,,< 3.49,< 3.49,< 3.49
"CCn1cc(C(=O)O)c(=O)c2ccc(C)nc21 [nal-H, nalidixic acid]",,,,,,,,< 3.49,< 3.49,< 3.49
"CC1COc2c(N3CCN(C)CC3)c(F)cc3c(=O)c(C(=O)O)cn1c23 (centres unmarked) [oflo-H, ofloxacin, reference compound]",,,,,,very little topoisomerase II inhibition,,< 3.49,< 3.49,< 3.49
"Chlorido(η^6-p-cymene)(cinoxacinato-κ^2O,O)ruthenium(II) [Compound 3]",,inactive,,90,,,87,,,
"Chlorido(η^6-p-cymene)(nalidixicato-κ^2O,O)ruthenium(II) [Compound 2]",,inactive,,94,,,93,,,
